Bioassay records as filed in PubChem BioAssay.
Most compounds without a hit are left out; they make up all but 3.9% or so of the library.
CHO parental Ca: counter-screen: ATP calcium response change in parental CHO cells; inhibition, % at 5.6 µM; hit rate 0.63% among 330,000; parental CHO-K1, ATP-induced calcium, Fluo-8 fluorescence;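 active = inhibition above that plate's mean sample inhibition plus 3 SD, cut at about 26% in these data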
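Assay system: untransfected parental CHO cell line. Also added: ATP agonist challenge. Dosing: one dose, 5.6 µM nominal. Measured by: Fluo-8 fluorescence. Read-out: % inhibition. Benchmarks: ATP wells versus no-ATP DMSO wells. Repeats: no replicates.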
TAAR1 ag: human TAAR1 agonism. Q96RJ0. CHO RD-HGA16 TAAR1, Fluo-8 calcium fluorescence; vehicle wells 0%, saturating PEA agonist 100%. activation, % at 3 µM. hit rate 0.99% among 360,000. AID 624467;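 active = activation above the mean activation of all test compounds in the run plus 3 SD, cut at about 38% in these data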
Target sequence (Q96RJ0 whole entry, looked up): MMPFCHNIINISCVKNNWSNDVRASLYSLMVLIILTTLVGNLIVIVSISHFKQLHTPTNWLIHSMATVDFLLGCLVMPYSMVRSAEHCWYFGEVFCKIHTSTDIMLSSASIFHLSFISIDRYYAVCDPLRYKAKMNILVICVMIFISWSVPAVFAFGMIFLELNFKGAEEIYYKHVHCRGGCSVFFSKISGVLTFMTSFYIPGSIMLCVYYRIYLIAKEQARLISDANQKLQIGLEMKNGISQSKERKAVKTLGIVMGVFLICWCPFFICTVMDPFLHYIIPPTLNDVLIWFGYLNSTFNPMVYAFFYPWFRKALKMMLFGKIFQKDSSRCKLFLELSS
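Assay system: CHO-derived RD-HGA16 cells with stable Gα16 and human TAAR1; timing: 17-24 h seeding, 75 min 37 °C dye, 30 min RT; read-out: % activation from peak over basal fluorescence ratio, DMSO-to-PEA scaled; measured by: kinetic Fluo-8 calcium fluorescence; benchmarks: low control DMSO, high control PEA (EC100); doses: 3 µM single concentration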
OX1R antag-1: OX1R (human) antagonism | inhibition, % at 6.6 µM | hit rate 1.8% among 330,000 | OX1R-expressing cells, FRET antagonist read-out | AID 485270 | O43613; in the data active = inhibition mostly above about 38%, no sharp cut-off; inactive = mostly below about 40%
Target sequence (O43613 whole entry, looked up): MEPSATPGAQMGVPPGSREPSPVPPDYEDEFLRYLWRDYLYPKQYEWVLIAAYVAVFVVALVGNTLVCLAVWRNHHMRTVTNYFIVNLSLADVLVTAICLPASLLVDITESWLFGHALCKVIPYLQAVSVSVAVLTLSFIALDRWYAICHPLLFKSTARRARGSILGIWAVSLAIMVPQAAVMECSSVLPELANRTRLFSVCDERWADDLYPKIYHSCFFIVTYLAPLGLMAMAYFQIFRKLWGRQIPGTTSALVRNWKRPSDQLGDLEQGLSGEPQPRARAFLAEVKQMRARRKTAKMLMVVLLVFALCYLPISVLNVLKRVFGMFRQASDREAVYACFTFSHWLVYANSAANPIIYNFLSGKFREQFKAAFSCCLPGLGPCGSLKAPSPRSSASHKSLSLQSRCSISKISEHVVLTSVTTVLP
TAAR1 antagonist: antagonists of human TAAR1. hit rate 1.5% among 360,000. AID 624466. inhibition, % at 3 µM. CHO RD-HGA16 TAAR1, Fluo-8 calcium fluorescence, antagonist;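 active = inhibition above a per-plate cutoff, the mean inhibition of test compounds on that plate plus 3 SD, cut at about 49% in these data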
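test system = CHO RD-HGA16 cells bearing hTAAR1 | replication = singlicate | controls = DMSO-only wells and EC80 β-PEA-stimulated wells | reagent = EC80 β-phenethylamine stimulus | read-out basis = percent inhibition of PEA-evoked calcium signal, max/basal emission ratio | schedule = seeding 17-24 h prior, 75-min 37 °C, 30-min RT dye loading | signal = kinetic Fluo-8 calcium fluorescence measurement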
OX1R antag-2: human HCRTR1 antagonism. inhibition, % at 5 µM. hit rate 0.43% among 330,000. CHO/OX1R cells, Fluo-8 calcium fluorescence, orexin A. AID 434989;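 active = inhibition above its plate's threshold, mean inhibition of all tested compounds on the plate plus 3 SD, cut at about 37% in these data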
Each line names hits and unclear results; the compound was inactive in the other large screens.

CN1C(=O)CSc2ccc(NC(=O)NCc3ccccc3)cc21	none
COc1cccc(OCCn2cc(C(C)=O)c3ccccc32)c1	CHO parental Ca 32
O=C(CN1C(=O)CC(c2ccccc2)Sc2ccccc21)NCC1CCCO1 (stereo not given)	none
CC(=O)c1sc(N/N=C/c2cccc(O)c2)nc1C	none
Cc1onc(-c2ccccc2Cl)c1C(=O)N1CCc2ccccc21	none
COc1ccc(CN(C)C(=O)c2cccc(Oc3ccccc3)c2)c(OC)c1OC	TAAR1 antagonist 54
O=[N+]([O-])c1ccc(-c2csc(N3CCc4ccccc4C3)n2)cc1	TAAR1 ag 40
Cc1cc(-c2ccccc2)nc(Nc2nc3c(C)cccc3c(=O)[nH]2)n1	none (no result: CHO parental Ca, OX1R antag-1, OX1R antag-2)
FC(F)(F)c1ccc(NC(=S)NCc2ccccc2)cc1	CHO parental Ca 30
NC(=O)c1ccc(N2CCCCCC2)c([N+](=O)[O-])c1	none
O=c1oc2ccc3ccccc3c2cc1-c1nnc(-c2ccccc2)o1	OX1R antag-1 74
Cn1nc(C(=O)NCc2ccc(F)cc2)c2ccccc2c1=O	none
CCCNc1nc2nc3ccccn3c(=O)c2cc1C(=O)NCCN1CCOCC1	OX1R antag-1 52
C[C@@H]1ON(C)[C@H]2C[C@H]3c4cc(Br)ccc4CCN3C[C@@H]12	none (no result: CHO parental Ca, OX1R antag-1, OX1R antag-2)
CCc1ccc(NC(=O)Nc2ccc3c(c2)N(C)C(=O)CS3)cc1	TAAR1 antagonist 49
O=[N+]([O-])c1ccc(S(=O)(=O)c2ccccc2)nc1	OX1R antag-1 59
Nc1nc2c(ncn2[C@@H]2O[C@H](C(=O)N[C@H](Cc3ccccc3)C(=O)NCc3ccc4c(c3)OCO4)[C@@H](O)[C@H]2O)c(=O)[nH]1	none (no result: CHO parental Ca, OX1R antag-1, OX1R antag-2)
Cc1cc(NC(=O)c2ccc(-c3ccccc3[N+](=O)[O-])o2)no1	OX1R antag-1 27
COc1ccc(-n2nc(C(=O)NCC(=O)NCc3cccc(F)c3)c3ccccc3c2=O)cc1Cl	TAAR1 antagonist 50
CCNc1nc(-c2sc(NC(=O)C(C)(C)C)nc2C)c(-n2cc(-c3ccccc3)nn2)s1	TAAR1 antagonist 75 (no result: CHO parental Ca, OX1R antag-1, OX1R antag-2)
COc1ccc(-[n+]2c(C)cc(/C=C3\Sc4ccccc4N3C)cc2C)cc1	CHO parental Ca 45.9, OX1R antag-1 56.4, TAAR1 antagonist 62.3
O=C(c1ccc(CNS(=O)(=O)c2ccc(F)cc2)cc1)N1CCCCCC1	none (no result: CHO parental Ca, OX1R antag-1, OX1R antag-2)
O=C(Nc1nccs1)C1CCCN(S(=O)(=O)c2cccc3cccnc23)C1 (stereo not given)	OX1R antag-1 43.0, TAAR1 antagonist 49.8
CC1CCCN(c2cccc3c2S(=O)(=O)N([C@H](C)c2ccccc2)C[C@@H](COCc2ccccc2)O3)C1 (stereo not given in full)	none (no result: CHO parental Ca, OX1R antag-1, OX1R antag-2)
COc1cc(C(=O)NCC(c2cccs2)N2CCOCC2)ccc1OCc1ccc(Cl)cc1 (stereo not given)	none (no result: CHO parental Ca, OX1R antag-1, OX1R antag-2)
Clc1cccc(-c2nc3c4ccccc4ccn3c2Cc2ccsc2)c1	none (no result: CHO parental Ca, OX1R antag-1, OX1R antag-2)
O=[N+]([O-])c1cccc(-c2nc(-c3ccccc3)c(-c3cccs3)[nH]2)c1	TAAR1 antagonist 58
Cc1cccc2c(N=NC(=O)c3ccc(NS(=O)(=O)c4cccs4)cc3)c(O)[nH]c12	OX1R antag-1 40, TAAR1 antagonist 56
CCN1C(=O)[C@H]2[C@@H](c3ccc(C(F)(F)F)cc3)N[C@]3(CCCN(Cc4ccco4)C3=O)[C@H]2C1=O	none (no result: CHO parental Ca, OX1R antag-1, OX1R antag-2)
CC(C)(C)Cc1c(-c2ccc(C#N)cc2)nc2c(Cl)cc(C(F)(F)F)cn12	none (no result: CHO parental Ca, OX1R antag-1, OX1R antag-2)
COc1ccccc1-c1nnc(-c2ccc(N3CCOCC3)cc2)o1	OX1R antag-1 75
CN(C(=O)CN1C(=O)c2ccc([N+](=O)[O-])cc2C1=O)C1CCCCC1	OX1R antag-1 64.0
c1ccc(CC(Nc2cccnc2)c2ccccc2)cc1 (stereo not given)	none (no result: CHO parental Ca, OX1R antag-1, OX1R antag-2)
COC(=O)c1ccccc1-c1ccc(/C=N/NC(=O)c2cc3ccccc3o2)o1	TAAR1 antagonist 55.4
Cc1ccc(C(=O)NNC(=S)NC(=O)c2ccc(Cl)cc2)cc1	CHO parental Ca 34.4, TAAR1 ag 146.4, TAAR1 antagonist 108.4, OX1R antag-2 70.6
Cc1ccc(C(=O)O)cc1NC(=O)C1CCCN1S(=O)(=O)c1cccc2nsnc12 (stereo not given)	OX1R antag-1 51.5
CC(=O)OC[C@]12CC[C@H]3[C@@](C)(CC[C@H]4C(C)(C)CCC[C@]34C)[C@@H]1CC(C1=CC(=O)OC1O)O2 (stereo not given in full)	TAAR1 antagonist 60 (no result: CHO parental Ca, OX1R antag-1, OX1R antag-2)
COC(=O)C[C@@H]1OC[C@H](Cc2ccccc2)N1S(=O)(=O)c1ccc(C)cc1	none (no result: CHO parental Ca, OX1R antag-1, OX1R antag-2)
COc1ccc(-n2c(SCC(N)=O)nnc2-c2ccc(NS(=O)(=O)c3ccc(C)cc3)cc2)cc1	none
Cc1ccccc1C(=O)OCC(=O)Nc1cccc(S(=O)(=O)N2CCCCC2)c1	none (no result: CHO parental Ca, OX1R antag-1, OX1R antag-2)
COc1ccc(CN(C)C(=O)[C@H](Cc2ccccc2)NC(=O)c2ccco2)c(OC)c1	none
O=C1CSC(c2cccc([N+](=O)[O-])c2)N1c1ccc(O)cc1 (stereo not given)	none
O=C(/C=C/c1cccc([N+](=O)[O-])c1)Nc1cc(C(=O)O)cc(C(=O)O)c1	OX1R antag-1 62.1
O=C(Nc1nccs1)c1cc(-c2ccccc2)nn1-c1ccccc1	none
COc1cc(/C=C2\SC(=S)N(NS(=O)(=O)c3ccc(C)cc3)C2=O)ccc1O	none
CCOC(=O)N1CCN(C(=O)CSCC(=O)Nc2nc(-c3ccc(OC)cc3)cs2)CC1	none
COc1ccc(C(=O)C[n+]2ccc(-c3nnc4n3CCCCC4)cc2)cc1	OX1R antag-1 44.0
CCN1CCN(C(=O)c2cc(COc3ccc(F)c(F)c3)on2)[C@@H](C)C1=O	none (no result: CHO parental Ca, OX1R antag-1, OX1R antag-2)
COc1ccc(C(=O)CSc2nnc(-c3cc4ccccc4cc3O)n2Cc2ccco2)cc1	OX1R antag-1 53
COc1ccccc1Cn1c(SCC(N)=O)nc2c(oc3ccccc32)c1=O	none (no result: CHO parental Ca, OX1R antag-1, OX1R antag-2)
c1cncc(-c2nc(NCC3CCCO3)c3ccccc3n2)c1 (stereo not given)	none (no result: TAAR1 ag, TAAR1 antagonist)
CC(=O)c1cn(CCOc2cc(C)ccc2C)c2ccccc12	CHO parental Ca 33
CSc1ccc(-c2cc(=O)c3ccccc3o2)cc1	OX1R antag-1 67.6
CC(C)CSc1nnc2c(n1)[nH]c1ccccc12	none
COc1cccc2cc(C(=O)NCC3CCCO3)c(=O)oc12 (stereo not given)	OX1R antag-1 77
Cc1cc(OCCCC(=O)Nc2cccc(-n3cnnn3)c2)ccc1Cl	TAAR1 antagonist 60
CN1CCN(c2cccc3c2S(=O)(=O)N[C@@H](Cc2ccccc2)CO3)CC1	none (no result: CHO parental Ca, OX1R antag-1, OX1R antag-2)
Cc1ccc(/C=N/N(C)S(=O)(=O)c2ccc(C)cc2)cc1	CHO parental Ca 51.1
COc1ccc(CNC(=O)COC(=O)c2cc(-c3cccs3)nc3ccccc23)cc1OC	OX1R antag-1 48
